Holding throughout (format): functional
Assay [1] has as its system Oncopeltus fasciatus. Put plainly: Insecticidal activity against third-instar nymph stage of Oncopeltus fasciatus assessed as nymph survival to reach adult instar stage at 20 to 500 ug/cm2 after 72 hr relative to control. The method, boiled down:
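Insects were colony-reared at 27 ± 1 °C, 50-60% RH and 16 h/8 h photoperiod. After 72 h of exposure, surviving nymphs were moved to a 500 cm3 glass flask and held under standard conditions to follow development to the adult stage. Acetone-treated controls were run in parallel.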

The subject of assay [2] is Ceratitis capitata. The experiment in a line: Insecticidal activity against adult Ceratitis capitata assessed as mortality at 10 ug/fly measured every 24 hr for 10 days relative to control. Summed up: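 Adults 2-3 days old (5 males, 5 females per group) were anaesthetised on ice and dosed topically on the ventral abdomen with 1 µL of acetone dilution. Controls received 1 µL of acetone. Flies were held at 27 ± 1 °C, 50-60% RH and 16 h/8 h light/dark, with diet and water ad libitum. Mortality was scored every 24 h for 10 days. The assay was run on six occasions.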

For assay [3], the system named is Ceratitis capitata. The experiment in a line: Insecticidal activity against adult Ceratitis capitata assessed as fertility reduction at 10 ug/fly measured on 6 to 10 days relative to control. Further details: scale not given: the % may be the effect or the level left. The method, boiled down: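 Flies were dosed topically with 1 µL of acetone solution after ice anaesthesia; controls received acetone. On days 6 and 10 after treatment, 30 eggs per experiment were picked at random and placed on plates coated with 0.03% agar. Plates were kept at 27 ± 2 °C, 50-60% RH and 16 h/8 h light/dark, and emerged larvae were counted 5 days after collection.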

Assay [4] has as its system Ceratitis capitata. Put plainly: Insecticidal activity against adult Ceratitis capitata assessed as fecundity reduction at 10 ug/fly measured every 2 days for 10 days relative to control. Further details: scale not given: the % may be the effect or the level left. The method, boiled down:
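Flies were anaesthetised on ice and dosed topically on the abdomen with 1 µL of acetone solution; controls received acetone alone. Eggs laid over 24 h were collected and counted every 2 days through the 10-day period. Female deaths were logged to give eggs/female/day, accumulated over 10 days. Six independent experiments, reported as means ± SE.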

The subject of assay [5] is Ceratitis capitata. The experiment in a line: Insecticidal activity against adult Ceratitis capitata assessed as eclosion rate at 10 ug/fly measured on 4 to 10 days relative to control.
The test system of assay [6] is Oncopeltus fasciatus. Put plainly: Insecticidal activity against third-instar nymph stage of Oncopeltus fasciatus assessed as mortality at 20 ug/cm2 after 72 hr relative to control. The method, boiled down: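 Nymphs were reared on sunflower seeds at 27 ± 1 °C, 50-60% RH and 16 h/8 h light/dark. Acute toxicity was scored as dead insects after 72 h of exposure. Controls received the same amount of acetone. Run in triplicate; values are means ± SE with significance at […].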

For six molecules, Survival, mortality and Activity results are on record in ChEMBL document CHEMBL3046222, “Insecticidal activity of penitrems, including penitrem G, a new member of the family isolated from Penicillium crustosum” (2003).

The term mortality denotes the share of the test organisms that died. For the molecule `C=C(C)[C@H]1O[C@H]2CC[C@@]3(C)[C@@](O)(CC[C@H]4[C@@H]5OC(C)(C)[C@H]6C[C@@H]7C(=C)Cc8c(Cl)cc9[nH]c(c5c9c8[C@@]76O)[C@@]43C)[C@@]23O[C@H]3[C@H]1O` [PENITREM A], the Survival in the assay on Oncopeltus fasciatus [1] amounted to 0%. Also, the mortality in the assay on Ceratitis capitata [2] is listed as 59.7%. In addition, the Activity with Ceratitis capitata [3] is listed as 100%; with Ceratitis capitata [4], 78.4%; with Ceratitis capitata [5] it was 0%. Besides, in the assay with Oncopeltus fasciatus [6], the mortality at 20 µg/cm2 worked out at 31.1%.

Consider `C=C1Cc2ccc3[nH]c4c5c3c2[C@H]2[C@@H]1C[C@@H]2C(C)(C)O[C@H]5[C@@H]1CC[C@@]2(O)[C@@]35O[C@@H]3[C@@H](O)[C@@H](C(=C)C)O[C@H]5CC[C@]2(C)[C@@]41C` [PENITREM B], for which the Survival in the assay with Oncopeltus fasciatus [1] was 14.3%. Also, in the assay on Ceratitis capitata [2], the mortality was 50%. For the same molecule, the Activity with Ceratitis capitata [3] is 100%; in the assay with Ceratitis capitata [4], 88%; in the assay on Ceratitis capitata [5], 0%. For the same molecule, the mortality at 20 µg/cm2 with Oncopeltus fasciatus [6] is 6.6%.

Take `C=C1Cc2c(Cl)cc3[nH]c4c5c3c2[C@H]2[C@@H]1C[C@@H]2C(C)(C)O[C@H]5[C@@H]1CC[C@@]2(O)C3=C[C@@H](O)[C@@H](C(=C)C)O[C@H]3CC[C@]2(C)[C@@]41C` [PENITREM C]: the Survival with Oncopeltus fasciatus [1] is on record as 29.5%. In the assay on Ceratitis capitata [2], the mortality is 73.3%. In addition, the Activity with Ceratitis capitata [3] is 100%; in the assay on Ceratitis capitata [4], 94.9%; in the assay with Ceratitis capitata [5] it was 0%. In the assay on Oncopeltus fasciatus [6], the mortality at 20 µg/cm2 was 24.4%.

Take `C=C1Cc2ccc3[nH]c4c5c3c2[C@H]2[C@@H]1C[C@H]2C(C)(C)O[C@H]5[C@@H]1CC[C@@]2(O)C3=C[C@@H](O)[C@@H](C(=C)C)O[C@H]3CC[C@]2(C)[C@@]41C` [PENITREM D]: the Survival with Oncopeltus fasciatus [1] is 58.3%. Also, the mortality in the assay on Ceratitis capitata [2] amounted to 41.7%. Besides, the results for the Activity in the assay on Ceratitis capitata [3], in the assay with Ceratitis capitata [4] and with Ceratitis capitata [5] were 52.5%, 77.1% and 42.8%, respectively. Also, the mortality at 20 µg/cm2 with Oncopeltus fasciatus [6] came out at 11.1%.

Regarding `C=C1Cc2c(Cl)cc3[nH]c4c5c3c2[C@H]2[C@@H]1C[C@@H]2C(C)(C)O[C@H]5[C@@H]1CC[C@@]2(O)[C@@]35O[C@@H]3[C@@H](O)[C@@H](C(=C)C)O[C@H]5CC[C@]2(C)[C@@]41C` [PENITREM F], the Survival with Oncopeltus fasciatus [1] amounted to 9.5%. Moreover, the mortality with Ceratitis capitata [2] worked out at 66.6%. The Activity was 100% with Ceratitis capitata [3], 100% in the assay with Ceratitis capitata [4] and 0% in the assay with Ceratitis capitata [5]. The mortality at 20 µg/cm2 in the assay with Oncopeltus fasciatus [6] stood at 20.3%.

As for `C=C1Cc2ccc3[nH]c4c5c3c2[C@H]2[C@@H]1C[C@H]2C(C)(C)O[C@H]5[C@]1(O)CC[C@@]2(O)C3=C[C@@H](O)[C@@H](C(=C)C)O[C@H]3CC[C@]2(C)[C@@]41C` [PENITREM G], in the assay with Oncopeltus fasciatus [1], the Survival is reported as 100%. The mortality with Ceratitis capitata [2] was 0%. Further, the Activity in the assay with Ceratitis capitata [3] worked out at 3.8%; in the assay with Ceratitis capitata [4] it was 7.2%; in the assay with Ceratitis capitata [5], 88.5%. Also, the mortality at 20 µg/cm2 with Oncopeltus fasciatus [6] amounted to 0%.
